Experimental data taken from ChEMBL document CHEMBL4513216, “Probing the Open Global Health Chemical Diversity Library for Multistage-Active Starting Points for Next-Generation Antimalarials” (ACS Infect Dis, 2020).

Assay: Toxicity liver stage against HepG2, at 10uM
Format: cell-based
Parameters: test concentration 10 uM, cell line HepG2-A16-CD81EGFP
Details: human, HepG2-A16-CD81EGFP cells; read-out: INHIBITION
Outline: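 Uninfected HepG2-A16-CD81EGFP cells, 3 × 10^3 per well, 1536-well, plated on prespotted compound at 10 μM final, parasite-free screening media added to match infected plates; puromycin 10 μM positive, DMSO 0.5% negative; run in parallel with 48 h PbLuc assay at 37 °C, 5% CO2; viability by CellTiter-Glo luminescence, normalized to controls.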

SMILES	cytotoxicity at 10 µM [%]
Cc1nnc(CN2CCOC(c3ccc(Cl)cc3)C2)o1 (stereo not drawn)	5.33
Cc1cc(C)n(Cc2ccc(-c3noc(C(=O)NCCO)n3)cc2)n1	-9.45
O=C(NCCc1c[nH]c2ccccc12)C1(n2cnnn2)CCCCC1	-0.321
CCOC(=O)NCc1nn(CCN2CCCC2)c(=O)c2ccccc12	9.66
Cn1c2c(ccc1=O)CC(NC(=O)Cc1ccsc1)CC2 (stereo not drawn)	4.08
C1CN(CC2CCOCC2)Cc2c(CN3CCOCC3)nnn2C1	-143
c1coc(CN2CCn3c(CN4CCOCC4)nnc3C2)c1	9.1
O=S(=O)(C1CC1)N1CCC2(CC1)COC(COc1cccnc1)C2 (stereo not drawn)	9.49
CS(=O)(=O)NC[C@]12COC[C@H]1CN(C(=O)c1ccncn1)C2	9.2
COc1cc(CC(O)CO)c(OC)c2c1OCO2 (stereo not drawn)	-9.96
O=C(CCn1cc(Cl)cn1)Nc1ncccn1	-5.32
CSc1[nH]nc(NC(=O)c2ccncc2)c1C#N	10.6
Cc1c2ncn(CC(=O)NC(C)C)c(=O)c2nn1C	-5.26
CS(=O)(=O)Nc1ccn(Cc2cccc(F)c2)n1	13.1
CCc1cc(=O)n(CC(=O)N2CCCC2)c(-c2ccc(F)cc2)n1	8.66
CNC(=O)c1cc(-c2ccccc2)nc2ncnn12	-4.66
Cc1cc(C)nc(NC(=O)C(C)Oc2ccc3c(c2)OCO3)n1 (stereo not drawn)	-9.9
Cc1cc(=O)n(CC(=O)NCCC(C)C)c(-c2cccc(Cl)c2)n1	-2.32
Cc1cc(Nc2nc(C)cc(C)n2)cc(C2CCCN2)n1 (stereo not drawn)	0.407
CC(=O)N1CCC(C(=O)N2CCC2c2nc(-c3ccc(C)s3)no2)CC1 (stereo not drawn)	3.15
COc1cccc([C@@H]2N[C@H](c3nccs3)Cc3ccsc32)c1OC	5.24
O=C(O)c1ccccc1-c1ccc(CN2CCCC(O)C2)cc1 (stereo not drawn)	-9.16
Cc1cc(C)n(CC(C)CNC(=O)N(C)Cc2ccco2)n1 (stereo not drawn)	4.47

SMILES	cytotoxicity at 10 µM [%]
O=C(CCOc1ccc(Cl)cc1)NCCCn1cccn1	-12.1
O=C(CCn1ccnc1)N1CCCC(n2cncn2)C1 (stereo not drawn)	0.0383
CCOCc1cccc(NCc2c[nH]nc2-c2cccnc2)c1	-3.9
CN(C)c1ncccc1CNc1snc(Cl)c1C#N	-5.1
COc1cccc(Cc2nnc(SCCS(C)(=O)=O)o2)c1	2.72
CC1COCCN1c1ncnc2sccc12 (stereo not drawn)	14.1
c1cnnc(N2CCCC2CNCc2nnc(C3CC3)o2)c1 (stereo not drawn)	1.41
CCCn1nc(C(=O)N(C)Cc2cnn(C)c2)ccc1=O	-143
Cc1n[nH]c(C2CN(C(=O)c3cc(C4CC4)on3)CCO2)n1 (stereo not drawn)	-9.63
Cc1ncsc1CNc1cccc(OCCN2CCCC2)c1	-3.35
O=C(NCCSCc1ccc(Br)s1)C1CCCN(c2cnccn2)C1 (stereo not drawn)	5.34
Cc1nnc(C(NS(=O)(=O)c2cc(C#N)ccc2C)C(C)C)[nH]1 (stereo not drawn)	4.98
O=C(C1CCCN(Cc2ccccc2)C1)N1CCc2sccc2C1 (stereo not drawn)	2.41
CNC(=O)NC(=O)CN1CCCN(CC(F)(F)F)CC1	-2.37
Cc1ncsc1CNC(=O)N1CCN(Cc2ccccc2)C[C@H]1C	-125
CSc1ccsc1C(=O)NS(=O)(=O)c1cnn(C)c1	-5.35
CCc1nc(CN2CCCC2C(=O)NC)cs1 (stereo not drawn)	-3.09
CC(SCC(=O)N(C)CC(=O)NC1CC1)c1cc(F)ccc1F (stereo not drawn)	8.13
Cc1nc(CN(CCS(C)(=O)=O)C(C)C)no1	0.329
NC(=O)CNC(=O)c1ccc(CNCc2ccc(Cl)cc2Cl)cc1	-41.5
CCC(CC(=O)Nc1ccc2c(c1)CC(=O)N2)c1ccccc1 (stereo not drawn)	-1.06
FC(F)(F)c1n[nH]c2c1CN(Cc1cn3ccccc3n1)CC2	7.76
CN(CCNC(=O)Nc1cnn(C)c1)Cc1ccc(F)cc1	7.72

SMILES	cytotoxicity at 10 µM [%]
N#Cc1ccc(N2CCCN(CC(=O)N3CCNC(=O)C3)CC2)cc1	5.27
CNC(=O)Cc1noc(Cc2cccc(Br)c2)n1	1.06
Cc1csc(NC(=O)CN(C)CC2CCCN2c2cccnn2)n1 (stereo not drawn)	-5.82
CC(c1ccc(Cl)cc1)N1CCN(CCS(C)(=O)=O)CC1 (stereo not drawn)	-20.3
CCc1cnc(CN(C(C)=O)C2CCN(CCS(C)(=O)=O)C2)o1 (stereo not drawn)	-17.8
Cc1nc(C)n(CC2CCCCN2CC(=O)Nc2cccnc2)n1 (stereo not drawn)	-12.4
CN(C)Cc1nc(-n2cnc(C(=O)NCC3CC3)c2)n2ccccc12	1.55
COc1ccc(Oc2cccnc2)cc1CN1CCCC1	2.67
CCC[C@H]1CN(Cc2ccccc2C#N)C[C@@H]1NS(C)(=O)=O	-11
COCC(=O)N1CCC2(CC1)c1ccccc1[C@@H](N1CCSCC1)[C@@H]2O	4.58
CN(Cc1cc(C2CC2)on1)C(=O)C(c1cccnc1)N1CCCC1 (stereo not drawn)	-41.6
Cc1ccc(N2CCC(c3[nH]ncc3Cc3ccccc3)CC2)nn1	-6.86
COCCCN(Cc1cnc(C2CCCCC2)nc1)C1CCN(C)CC1	-4.43
COCc1noc(-c2ccc(N3CCCCC3COC)nc2)n1 (stereo not drawn)	1.69
COCCc1noc(-c2cn(Cc3ccccc3C)nn2)n1	3.15
O=S1(=O)CCC(n2nc(Cc3cccs3)nc2-c2cnccn2)C1 (stereo not drawn)	-6.33
CN1CCc2[nH]nc(C(=O)N3CCC4(CN(C)C(=O)O4)C3)c2C1 (stereo not drawn)	-46.4
O=C(CN1CC(c2ccccc2)CC1=O)N1CCC(c2ncc[nH]2)CC1 (stereo not drawn)	-0.234
CC(C)Oc1cc(N2CCN(Cc3ccsc3)C(CCO)C2)nc(N)n1 (stereo not drawn)	-6.35
FC(F)(F)c1ccc(-n2ccnc2-c2cc3n(n2)CCNC3)cn1	-4.65
Cc1nccnc1N1CCC(Cc2ccccc2Cl)(C(=O)O)CC1	12.6
CCCc1cncnc1N1CCC(NCc2ccncc2)CC1	6.31
COCC(C)Nc1ccc(-c2nc(Cc3ccc(F)cc3)no2)cn1 (stereo not drawn)	7.22

SMILES	cytotoxicity at 10 µM [%]
CSCC(=O)N1CCCN(c2ccncc2C)CC1	-6.09
Cn1ncnc1-c1ccnc(N2CCC(C(O)c3cccs3)CC2)n1 (stereo not drawn)	-39.2
CCc1cnc(N)nc1N1CCN(C(C)=O)CC1	-51.7
Cc1ccc(-c2ccnc(NC(C)c3ncc[nH]3)n2)c(C)n1 (stereo not drawn)	3.29
CS(=O)(=O)N1CCC(NCC2(N3CCOCC3)CCCCC2)CC1	-3.27
CNC1CCN(C2CCN(c3ccc(-c4ccco4)cc3)CC2)CC1	-22.4
Cc1oc(-c2ccc(F)cc2F)nc1CN1C[C@@H](C)O[C@@H](C)C1	-39.9
Cc1cnccc1CN(C)C1CCN(c2ncnc3[nH]cnc23)CC1	-42.9
C1CCC(c2nnc3sc(C4CCCO4)nn23)C1 (stereo not drawn)	8.61
CCC[C@H]1CN(c2nccc(NCC)n2)C[C@@H]1NS(=O)(=O)N(C)C	-144
Cn1cc(CN(Cc2cccc(-n3cccn3)c2)C2CC2)cn1	-15.4
Cc1nn(CCNC(C)Cn2cncn2)c(C)c1Cl (stereo not drawn)	13.4
CC[C@H]1CN(C(=O)c2cnc(CN3CCCC3)s2)CC[C@@]1(C)O	-16
Cc1c(CN2CCOCC2)c(O)n(CCO)c(=O)c1C#N	-2.78
CCc1nc(C)cn1C(=O)Nc1ccccc1	2.52
CCN1CCN(c2ncc(-c3cc(C)no3)c(-c3ccoc3C)n2)CC1	1.16
CCOc1ccc(Cl)c(C(=O)NC)n1	-4.63
CC(NS(C)(=O)=O)C(=O)N1CCCN(Cc2cscn2)CC1 (stereo not drawn)	-5.95
CC(C(=O)NCc1ccnc(N(C)C)c1)n1cccn1 (stereo not drawn)	-13.8
CCc1nc2n(n1)CC(NCc1nc(-c3cccnc3)no1)CC2 (stereo not drawn)	-8.66
CCOc1ccc(CC(CNC(=O)c2ccoc2C)C(N)=O)cc1 (stereo not drawn)	7.87
Cc1nn(C)c(C)c1C1CCCN1C(=O)CCCn1cccn1 (stereo not drawn)	-0.685
CNS(=O)(=O)c1ccc(C(=O)N2CCCC2c2cnn(C)c2)o1 (stereo not drawn)	-8.28

SMILES	cytotoxicity at 10 µM [%]
CC(C)c1ncncc1C(=O)N1CCN(Cc2cscn2)CC1	-5.75
CCc1ccc(O)c(C(=O)NC2CCN(Cc3ccncc3)CC2)c1	5.52
COCCCNC(=O)NCc1ccc(C)cc1	3.37
CCOc1cccc(CNC(=O)NCC(O)c2cccc(F)c2)c1 (stereo not drawn)	-2.92
Cc1nn(C)c(C)c1C1CCCN1CCCc1nc2ccccc2o1 (stereo not drawn)	-4.3
Cc1ccc(F)cc1S(=O)(=O)NCc1cccnc1N(C)C	0.716
CCOc1ccc(CC(=O)N2CCN(c3nccn3CC)CC2)cc1	11.1
Cc1ccc(CN[C@@H]2COC[C@H]2c2ccc(F)cc2)cc1C	9.07
CC(C)CN1CCN(S(=O)(=O)c2cn(C)cn2)Cc2cccnc21	-144
CC(=O)N1CCO[C@@H]2CN(C(=O)c3ccc4ncccc4c3)CC[C@@H]2C1	8.22
CC(C)N1CCC2(CC1)C(=O)N(CCN(C)C)c1ccccc12	-121
CNC(=O)c1cc2c(nc1NCC(C)C)CCN(C)CC2	-153
Cc1cc(CN2CC[C@H]3C[C@H](C(=O)Nc4cccnc4C)O[C@@H]3C2)no1	-67
CCCN1CCCn2c(nc(CNC(=O)N3CCCC3)cc2=O)C1	12.1
c1ccc(CN2CCn3c(Cn4cncn4)cnc3C2)nc1	-70.7
Cc1ccc2c(n1)N(CCN(C)C)CCN(C(=O)c1ccoc1)C2	-74.4
Cc1nc(COC[C@@H]2CCC[C@@]23CNCCO3)cs1	3.29
CCOc1ccc2ccccc2c1CNCC1CCNCC1	-9.67
O=C1NC2(CCN(Cc3nccs3)CC2)CC1c1ccncc1 (stereo not drawn)	-1.31
COc1ccc(Cl)cc1S(=O)(=O)N1C[C@H]2CC[C@@H](C1)N(C)C2=O	3.98
CN1CCN(C=C2N=C(c3cc(-c4ccccc4F)n[nH]3)ON2)CC1	-4.92
